The test system of series [1] is Mus musculus. Briefly: Teratogenicity in SWV/Fnn mouse assessed as live fetuses at 141 mg/kg, ip on day 8.5 of gestation (reference value: 93.7 %). Particulars: in vivo. Further details: dose 141 mg/kg, route intraperitoneal. The format is toxicity, organism-based.
A short description of series [2]: Neurotoxicity in ip dosed albino Sprague-Dawley rat assessed as minimal motor impairment after 0.25 to 0.5 hrs. The format is toxicity, organism-based. The note with it: in vivo. Put shortly:
(§1)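 Each test was run at the previously determined time to peak effect: 0.25–0.5 h after ip dosing, or 0.5–1 h after oral dosing. Groups of 4–8 animals received various doses until at least two points fell between 0% and 100% protection or minimal toxicity.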

The subject of series [3] is Rattus norvegicus. The series can be described thus: Anticonvulsant activity in ip dosed albino Sprague-Dawley rat assessed as protection against subcutaneous metrazol-induced seizures after 0.25 to 0.5 hrs. The format is functional. An outline of the steps:
as §1

The test system of series [4] is Rattus norvegicus. The series can be described thus: Anticonvulsant activity in ip dosed albino Sprague-Dawley rat assessed as protection against pilocarpine-induced behavioral seizures administered 30 mins post seizure measured after 0.25 to 0.5 hrs. The format is functional. Put shortly:
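Status epilepticus was induced in rats with lithium–pilocarpine. Compound was given ip 30 min after the first observed stage 3 or greater motor seizure. The read-out was prevention of further convulsive seizures across various doses in groups of 4–8 rats.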

Series [5] can be described thus: Neurotoxicity in po dosed albino Sprague-Dawley rat assessed as minimal motor impairment after 0.5 to 1 hr. It counts as toxicity, organism-based. Particulars: in vivo. An outline of the steps:
as §1

In series [6] the test system is Mus musculus. Briefly: Anticonvulsant activity in ip dosed albino CF1 mouse assessed as protection against 44 mA-current- for 3 secs induced seizures after 0.25 to 0.5 hrs by 6Hz psychomotor seizure test. The format is functional. An outline of the steps: as §1
The subject of series [7] is Mus musculus. The series can be described thus: Anticonvulsant activity in ip dosed albino CF1 mouse assessed as protection against subcutaneous metrazol-induced seizures after 0.25 to 0.5 hrs. It counts as functional. The note with it: albino CF1, 0.5 h. Put shortly: as §1
For series [8], the system named is Mus musculus. The series can be described thus: Teratogenicity in SWV/Fnn mouse assessed as resorption at 283 mg/kg, ip on day 8.5 of gestation (reference value: 6.3 %). The format is toxicity, organism-based. Further details: dose 283 mg/kg, route intraperitoneal. Particulars: in vivo.
The test system of series [9] is Mus musculus. Briefly: Teratogenicity in SWV/Fnn mouse assessed as normal fetuses at 141 mg/kg, ip on day 8.5 of gestation (reference value: 100 %). It counts as toxicity, organism-based. Further details: dose 141 mg/kg, route intraperitoneal. Particulars: in vivo.
A short description of series [10]: Terminal half life in rat at 60 mg/kg, ip. The format is ADME, organism-based. Further details: dose 60 mg/kg, route intraperitoneal. The note with it: in vivo, read-out: beta t1/2 (converted). An outline of the steps:
(§2)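 Naive rats got a single ip dose of 60 mg/kg, formulated in multisol (propylene glycol:alcohol:water for injection, 5:1:4). Plasma concentration–time profiles were followed, and PK parameters (t1/2, CL/F, Vz/F, AUC, Cmax, tmax, MRT) were derived from them.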

In series [11] the test system is Rattus norvegicus. The series can be described thus: Anticonvulsant activity in po dosed albino Sprague-Dawley rat assessed as protection against maximal electroshock-induced seizures after 0.5 to 1 hr. The format is functional. An outline of the steps:
as §1
In general terms: Protection in the maximal electroshock model is a classic sign of anticonvulsant action.

In series [12] the test system is Mus musculus. The series can be described thus: Teratogenicity in SWV/Fnn mouse assessed as resorption at 141 mg/kg, ip on day 8.5 of gestation (reference value: 6.3 %). It counts as toxicity, organism-based. Also noted: dose 141 mg/kg, route intraperitoneal. The note with it: in vivo.
Series [13] in a line: AUC in rat at 60 mg/kg, ip. The format is ADME, organism-based. Further details: dose 60 mg/kg, route intraperitoneal. Particulars: plasma. An outline of the steps: as §2
Series [14] has as its system Mus musculus. Briefly: Teratogenicity in SWV/Fnn mouse assessed as normal fetuses at 283 mg/kg, ip on day 8.5 of gestation (reference value: 100 %). Further details: dose 283 mg/kg, route intraperitoneal. Particulars: in vivo. The format is toxicity, organism-based.
Series [15] in a line: Neurotoxicity in ip dosed albino CF1 mouse assessed as minimal motor impairment after 0.25 to 0.5 hrs. It counts as toxicity, organism-based. Particulars: in vivo. Put shortly: as §1
The nature of series [16]: Apparent clearance in rat at 60 mg/kg, ip. The format is ADME, organism-based. Also noted: dose 60 mg/kg, route intraperitoneal. The note with it: in vivo. Put shortly:
as §2

Series [17] in a line: Cmax in rat at 60 mg/kg, ip. Particulars: in vivo. The format is ADME, organism-based. Also noted: dose 60 mg/kg, route intraperitoneal. Put shortly: as §2
The subject of series [18] is Hippocampus. Briefly: Protection against kainic acid-induced spontaneous electrographic seizures in combined medial entorhinal cortex hippocampal brain slices of albino Sprague-Dawley rat assessed as burst duration at 100 uM after 1 week relative to control. It counts as functional. An outline of the steps:
(§3)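 Rat brain slices showing spontaneous bursting were exposed to 100 μM compound. Burst rate and burst duration were expressed as % of control ± SEM.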

For series [19], the system named is Mus musculus. The series can be described thus: Anticonvulsant activity in ip dosed albino CF1 mouse assessed as protection against maximal electroshock-induced seizures after 0.25 to 0.5 hrs. It counts as functional. Put shortly:
as §1

The subject of series [20] is Mus musculus. The series can be described thus: Teratogenicity in SWV/Fnn mouse assessed as live fetuses at 283 mg/kg, ip on day 8.5 of gestation (reference value: 93.7 %). The format is toxicity, organism-based. The note with it: in vivo. Also noted: dose 283 mg/kg, route intraperitoneal.
Series [21] can be described thus: Mean residence time in rat at 60 mg/kg, ip. Also noted: dose 60 mg/kg, route intraperitoneal. The format is ADME, organism-based. Particulars: in vivo. Put shortly:
as §2

The subject of series [22] is Mus musculus. The series can be described thus: Anticonvulsant activity in ip dosed albino CF1 mouse assessed as protection against 32 mA-current- for 3 secs induced seizures after 0.25 to 0.5 hrs by 6Hz psychomotor seizure test. It counts as functional. Put shortly: as §1
Series [23] deals with Hippocampus. Briefly: Protection against kainic acid-induced spontaneous electrographic seizures in combined medial entorhinal cortex hippocampal brain slices of albino Sprague-Dawley rat assessed as burst rate at 100 uM after 1 week relative to control. It counts as functional. Put shortly: as §3
The test system of series [24] is Mus musculus. Briefly: Teratogenicity in SWV/Fnn mouse assessed as fetuses with neural tube defects at 283 mg/kg, ip on day 8.5 of gestation relative to vehicle-treated control. It counts as toxicity, organism-based. Also noted: dose 283 mg/kg, route intraperitoneal. Particulars: in vivo.
A short description of series [25]: Apparent volume of distribution […] in rat at 60 mg/kg, ip. The format is ADME, organism-based. Further details: dose 60 mg/kg, route intraperitoneal. The note with it: in vivo, read-out: Vz/F. Put shortly:
as §2

Series [26] deals with Mus musculus. Briefly: Teratogenicity in SWV/Fnn mouse assessed as fetuses with neural tube defects at 141 mg/kg, ip on day 8.5 of gestation relative to vehicle-treated control. It counts as toxicity, organism-based. Further details: dose 141 mg/kg, route intraperitoneal. Particulars: in vivo.
Series [27] is described as follows: Tmax in rat at 60 mg/kg, ip. The format is ADME, organism-based. Also noted: dose 60 mg/kg, route intraperitoneal. The note with it: in vivo. An outline of the steps:
as §2

Series [28] has as its system Mus musculus. The series can be described thus: Teratogenicity in SWV/Fnn mouse assessed as normal fetuses at 181 mg/kg, ip on day 8.5 of gestation (reference value: 100 %). It counts as toxicity, organism-based. Further details: dose 181 mg/kg, route intraperitoneal. Particulars: in vivo.
Series [29] concerns Mus musculus. Briefly: Teratogenicity in SWV/Fnn mouse assessed as live fetuses at 181 mg/kg, ip on day 8.5 of gestation (reference value: 93.7 %). Further details: dose 181 mg/kg, route intraperitoneal. The format is toxicity, organism-based. The note with it: in vivo.
The subject of series [30] is Mus musculus. The series can be described thus: Teratogenicity in SWV/Fnn mouse assessed as resorption at 181 mg/kg, ip on day 8.5 of gestation (reference value: 6.3 %). It counts as toxicity, organism-based. Particulars: in vivo. Also noted: dose 181 mg/kg, route intraperitoneal.
The test system of series [31] is Mus musculus. Briefly: Teratogenicity in SWV/Fnn mouse assessed as resorption at 301 mg/kg, ip on day 8.5 of gestation (reference value: 6.3 %). It counts as toxicity, organism-based. Further details: dose 301 mg/kg, route intraperitoneal. The note with it: in vivo.
The subject of series [32] is Mus musculus. Briefly: Teratogenicity in SWV/Fnn mouse assessed as fetuses with neural tube defects at 181 mg/kg, ip on day 8.5 of gestation relative to vehicle-treated control. Also noted: dose 181 mg/kg, route intraperitoneal. It counts as toxicity, organism-based. Particulars: in vivo.
Series [33] has as its system Mus musculus. Briefly: Teratogenicity in SWV/Fnn mouse assessed as normal fetuses at 301 mg/kg, ip on day 8.5 of gestation (reference value: 100 %). The format is toxicity, organism-based. The note with it: in vivo. Also noted: dose 301 mg/kg, route intraperitoneal.

Bounds are passed on as bounds.

As for `CCC[C@@H](C(N)=O)[C@@H](C)CC` [(2R,3S)-SEC-BUTYLPROPYLACETAMIDE], the Activity with Mus musculus [1] is on record as 91.6%; in the series with Mus musculus [8], 6.5%; with Mus musculus [9], 100%; in the series on Mus musculus [12], 8.4%; with Mus musculus [14] it was 100%; in the series with Hippocampus [18], 78%. Also, the Activity in the series on Mus musculus [20] turned out to be 93.5%; in the series on Hippocampus [23] it was 97%; with Mus musculus [24], 0%; in the series with Mus musculus [26] it was 0%. Also, the TD50 (in general, the 50% point of the dose-response relation for the toxic effect studied) in series [2] stood at 41 mg/kg; in series [5] it was 79 mg/kg; in series [15], 67 mg/kg. Moreover, the ED50 (usually the dose that gives a 50% effect, or the effect in half of the subjects) with Rattus norvegicus [3] was 15 mg/kg; in the series on Rattus norvegicus [4], 135 mg/kg; in the series on Mus musculus [6] it was 51 mg/kg; with Mus musculus [7], 93 mg/kg; in the series with Rattus norvegicus [11], 72 mg/kg; in the series on Mus musculus [19], 95 mg/kg. The ED50 with Mus musculus [22] was found to be 29 mg/kg. Besides, in series [10], the half-life was 1.3 h. Moreover, in [13], the AUC – broadly, concentration integrated over time – stood at 15200 ng·h/mL. Moreover, in [16], the CL/F (in general, clearance divided by bioavailability, as obtained after extravascular dosing) was 65 mL/min/kg. Besides, the Cmax – broadly, the peak of the concentration-time curve – in series [17] turned out to be 5300 ng/mL. The MRT – broadly, the average time that molecules of a dose stay in the body – in series [21] was found to be 2.2 h. The Vd/F in series [25] was 7.2 L/kg. The Tmax (usually the time from dosing to the highest level) in series [27] was 1 h.
Take `CCC[C@H](C(N)=O)[C@H](C)CC` [(2S,3R)-SEC-BUTYLPROPYLACETAMIDE]: the Activity in the series with Mus musculus [1] stood at 92.6%; in the series with Mus musculus [8], 9.4%; in the series on Mus musculus [9], 100%; in the series on Mus musculus [12], 7.4%; in the series with Mus musculus [14], 100%; with Hippocampus [18] it was 90%. Also, the Activity with Mus musculus [20] is 90.6%; in the series with Hippocampus [23], 91%; in the series with Mus musculus [24] it was 0%; in the series on Mus musculus [26], 0%. Further, the ED50 is more than 130 mg/kg with Rattus norvegicus [4], less than 100 mg/kg in the series with Mus musculus [6], 106 mg/kg in the series on Rattus norvegicus [11] and 27 mg/kg with Mus musculus [22]. Moreover, the figures for the TD50 in [5] and in [15] were 105 mg/kg and more than 75 mg/kg, respectively. The half-life in [10] was 0.95 h. The AUC in series [13] came to 12600 ng·h/mL. In addition, the apparent clearance CL/F in series [16] was 76.7 mL/min/kg. Besides, the Cmax in series [17] came to 8000 ng/mL. In [21], this molecule came in with an MRT of 1.5 h. Besides, the Vd/F in [25] is 6.3 L/kg. For the same molecule, the Tmax in series [27] was found to be 0.5 h.
For the molecule `CCCC(CCC)C(=O)[O-].[Na+]` [VALPROATE SODIUM], the Activity is 100% with Mus musculus [28]; 92.3% in the series on Mus musculus [29]; 7.7% in the series on Mus musculus [30]; 13.6% in the series on Mus musculus [31]; 0% with Mus musculus [32]; 99% in the series on Mus musculus [33].

These data come from ChEMBL document CHEMBL2417510, “Stereoselective pharmacodynamic and pharmacokinetic analysis of sec-Butylpropylacetamide (SPD), a new CNS-active derivative of valproic acid with unique activity against status epilepticus” (J Med Chem, 2013).
